The source made the active and inactive calls. The rule behind the calls is not given here.
Columns and labels:
Homo sapiens = organism: Homo sapiens; assay: Selectivity index, ratio of Ki for human recombinant CB1 receptor to Ki for human recombinant CB2 receptor
COS-7 = assay: Inhibition of MAGL in african green monkey COS7 cells assessed as [14C]-2-arachidonoyl-glycerol hydrolysis up to 10 uM; assay type: cell-based; settings: Chlorocebus aethiops
Summary of the method: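 COS-7 cell MAGL-like activity measured as hydrolysis of [¹⁴C]-2-arachidonoyl-glycerol, with compound tested at 0.1, 1, 5 and 10 μM.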

[1] = Cytotoxicity against human HepG2 cells assessed as cell viability at 1 uM after 72 hrs by MTT assay; assay type: cell-based; settings: read-out: Activity
Summary of the method: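 HepG2 cells in DMEM with 10% FBS at 37 °C and 5% CO2 were seeded at 1 × 10⁵ per well and left to attach for 24 h. Compound was added at 1 μM final, diluted from a 1 mM DMSO stock, for 72 h. MTT was then added for 4 h at 37 °C, formazan was dissolved in DMSO and read at 540 nm. Viability = A(test)/A(medium-only control) × 100.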

Cannabinoid receptor 2 = Cannabinoid receptor 2 (Homo sapiens, UniProt P34972); assay: Displacement of [3H]CP-55940 from human recombinant CB2 receptor expressed in HEK cells; assay type: cell-based, HEK293
Mus musculus [2] = assay: Antinociceptive activity in mouse assessed as reduction of formalin-induced nocifensive response at 6 mg/kg, ip administered 15 mins before formalin challenge measured second phase of 20 to 60 mins; assay type: functional, organism-based; parameters: dose 6 mg/kg
Summary of the method: (§1)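 Mice received compound ip at 1, 3 or 6 mg/kg (or vehicle) 15 min before formalin (1.25% in saline, 30 μL) was injected into the dorsal hindpaw. An observer blind to treatment timed lifting, favoring, licking, shaking and flinching of the injected paw over 0–10 min (early phase) and 20–60 min (late phase). n = 8–10 per group, one treatment per animal. Means ± SEM, ANOVA with Dunnett's test.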

Mus musculus [3] = assay: Antinociceptive activity in mouse assessed as reduction of formalin-induced nocifensive response at 6 mg/kg, ip administered 15 mins before formalin challenge measured second phase of 20 to 60 mins in presence of CB2 receptor antagonist 1 mg/kg, ip of AM630; assay type: functional, organism-based
Summary of the method: (§2)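 Formalin paw test in mice. AM630 (1 mg/kg, ip) was given 5 min before the compound, and the compound was given ip 15 min before intraplantar-dorsal formalin (1.25% in saline, 30 μL). A blinded observer timed paw lifting, favoring, licking, shaking and flinching at 0–10 and 20–60 min. n = 8–10 per group. Means ± SEM, ANOVA with Dunnett's test.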

Cannabinoid receptor 1 = Cannabinoid receptor 1 (Homo sapiens, UniProt P21554); assay: biochemical; assay type: cell-based, HEK293
[4] = molecular target: T1, Fatty-acid amide hydrolase 1 (Rattus norvegicus) (UniProt P97612); assay: Inhibition of rat brain FAAH assessed as [14C]-anandamide hydrolysis up to 10 uM
T1 sequence (whole entry): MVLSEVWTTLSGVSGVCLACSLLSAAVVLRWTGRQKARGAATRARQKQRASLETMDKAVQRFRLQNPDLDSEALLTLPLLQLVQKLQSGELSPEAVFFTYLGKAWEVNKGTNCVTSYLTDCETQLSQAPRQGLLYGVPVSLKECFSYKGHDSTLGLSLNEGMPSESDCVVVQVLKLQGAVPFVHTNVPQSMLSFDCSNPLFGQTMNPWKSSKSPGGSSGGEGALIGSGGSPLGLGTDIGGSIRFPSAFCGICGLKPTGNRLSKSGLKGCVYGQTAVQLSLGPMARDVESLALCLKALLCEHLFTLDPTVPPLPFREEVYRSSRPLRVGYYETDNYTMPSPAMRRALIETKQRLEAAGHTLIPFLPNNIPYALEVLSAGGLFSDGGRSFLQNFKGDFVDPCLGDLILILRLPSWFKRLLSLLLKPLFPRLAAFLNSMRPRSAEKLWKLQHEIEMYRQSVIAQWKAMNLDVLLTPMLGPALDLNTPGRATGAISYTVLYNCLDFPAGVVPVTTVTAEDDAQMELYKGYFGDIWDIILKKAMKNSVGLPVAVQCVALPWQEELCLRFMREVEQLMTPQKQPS
Summary of the method: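 Hydrolysis of [¹⁴C]-anandamide by rat brain FAAH-like activity, with compound at 0.1, 1, 5 and 10 μM.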

Mus musculus [5] = assay: Antinociceptive activity in mouse assessed as reduction of formalin-induced nocifensive response at 3 mg/kg, ip administered 15 mins before formalin challenge measured second phase of 20 to 60 mins; assay type: functional, organism-based; parameters: dose 3 mg/kg; summary of the method: as §1
Mus musculus [6] = assay: Antinociceptive activity in mouse assessed as reduction of formalin-induced nocifensive response at 3 mg/kg, ip administered 15 mins before formalin challenge measured first phase of 0 to 10 mins; assay type: functional, organism-based; parameters: dose 3 mg/kg; summary of the method: as §1
Mus musculus [7] = assay: Antinociceptive activity in mouse assessed as reduction of formalin-induced nocifensive response at 3 mg/kg, ip administered 15 mins before formalin challenge measured first phase of 0 to 10 mins in presence of CB2 receptor antagonist 1 mg/kg, ip of AM630; assay type: functional, organism-based; summary of the method: as §2
Mus musculus [8] = assay: Antinociceptive activity in ip dosed mouse assessed as reduction of formalin-induced nocifensive response administered 15 mins before formalin challenge measured first phase of 0 to 10 mins; assay type: functional; settings: read-out: MED; summary of the method: as §1

Chain of Cannabinoid receptor 2 (P34972 whole entry): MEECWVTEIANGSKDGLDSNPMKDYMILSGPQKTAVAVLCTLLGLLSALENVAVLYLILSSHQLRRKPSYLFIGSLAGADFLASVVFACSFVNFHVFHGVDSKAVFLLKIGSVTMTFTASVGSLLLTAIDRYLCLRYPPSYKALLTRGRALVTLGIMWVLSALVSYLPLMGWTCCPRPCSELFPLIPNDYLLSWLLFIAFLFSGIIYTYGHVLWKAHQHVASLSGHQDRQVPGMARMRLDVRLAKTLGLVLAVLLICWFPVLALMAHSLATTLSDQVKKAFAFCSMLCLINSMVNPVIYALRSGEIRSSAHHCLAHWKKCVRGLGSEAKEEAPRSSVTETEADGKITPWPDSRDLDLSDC
Chain of Cannabinoid receptor 1 (P21554 whole entry): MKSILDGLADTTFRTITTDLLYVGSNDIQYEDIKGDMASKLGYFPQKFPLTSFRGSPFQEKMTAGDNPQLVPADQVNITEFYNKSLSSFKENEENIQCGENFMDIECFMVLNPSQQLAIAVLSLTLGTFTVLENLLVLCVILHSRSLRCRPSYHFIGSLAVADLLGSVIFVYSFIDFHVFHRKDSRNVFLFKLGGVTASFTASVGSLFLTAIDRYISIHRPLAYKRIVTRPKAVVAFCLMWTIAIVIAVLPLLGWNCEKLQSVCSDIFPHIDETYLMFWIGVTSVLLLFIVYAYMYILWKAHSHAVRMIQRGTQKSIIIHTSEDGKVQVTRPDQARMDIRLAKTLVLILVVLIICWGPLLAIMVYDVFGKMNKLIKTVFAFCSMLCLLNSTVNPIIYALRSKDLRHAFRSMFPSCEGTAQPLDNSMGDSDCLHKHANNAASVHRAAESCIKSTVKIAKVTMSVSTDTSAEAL

## CCCCCn1cc(C(=O)NC23CC4CC(CC(C4)C2)C3)c(=O)c2cccc(OC)c21
Homo sapiens
  Ratio Ki: > 16700
COS-7
  inhibition: inactive
[1]
  viability at 72 h, 1 µM: > 95%
Cannabinoid receptor 2
  Ki: 0.6 nM
Mus musculus [2]
  Activity: Active
Mus musculus [3]
  Activity: Active
Cannabinoid receptor 1
  Ki: > 10000 nM
[4]
  inhibition: inactive

## COc1cccc2c(O)c(C(=O)NC34CC5CC(CC(C5)C3)C4)cnc12
Cannabinoid receptor 2
  Ki: 3440 nM
Cannabinoid receptor 1
  Ki: > 10000 nM

## O=C(NC12CC3CC(CC(C3)C1)C2)c1cnc2c(-c3ccccc3)cccc2c1O
[1]
  viability at 72 h, 1 µM: > 95%
Cannabinoid receptor 2
  Ki: 220 nM
Cannabinoid receptor 1
  Ki: > 10000 nM

## COc1cccc2c(=O)c(C(=O)NC34CC5CC(CC(C5)C3)C4)c[nH]c12
Homo sapiens
  Ratio Ki: > 2.9

## CCCCCOc1cccc2c(=O)c(C(=O)NC34CC5CC(CC(C5)C3)C4)c[nH]c12
Homo sapiens
  Ratio Ki: 4.3

## CCCCCn1c(=O)c(C(=O)NC23CC4CC(CC(C4)C2)C3)c(O)c2cc(Br)ccc21
Homo sapiens
  Ratio Ki: > 340
Mus musculus [5]
  Activity: Active
COS-7
  inhibition: inactive
[1]
  viability at 72 h, 1 µM: > 95%
Cannabinoid receptor 2
  Ki: 29.4 nM
Mus musculus [6]
  Activity: Active
Cannabinoid receptor 1
  Ki: > 10000 nM
[4]
  inhibition: inactive
Mus musculus [7]
  Activity: inactive

## CCCCCOc1cccc2c(O)c(C(=O)NC34CC5CC(CC(C5)C3)C4)cnc12
[1]
  viability at 72 h, 1 µM: > 95%
Cannabinoid receptor 2
  Ki: 60 nM
Cannabinoid receptor 1
  Ki: 260 nM

## O=C(NC12CC3CC(CC(C3)C1)C2)c1c[nH]c2c(-c3ccccc3)cccc2c1=O
Homo sapiens
  Ratio Ki: 45

## CCC1COc2cccc3c(=O)c(C(=O)NC45CC6CC(CC(C6)C4)C5)cn1c23 (stereo not given)
Homo sapiens
  Ratio Ki: 145
Mus musculus [5]
  Activity: Active
COS-7
  inhibition: inactive
[1]
  viability at 72 h, 1 µM: > 95%
Cannabinoid receptor 2
  Ki: 6.9 nM
Cannabinoid receptor 1
  Ki: 1000 nM
Mus musculus [8]
  minimal effective dose: 1 mg/kg
[4]
  inhibition: inactive
Mus musculus [7]
  Activity: Active

## CCCCCn1cc(C(=O)NC23CC4CC(CC(C4)C2)C3)c(=O)c2cc(-c3ccccc3)cc(OC)c21
Homo sapiens
  Ratio Ki: > 23
[1]
  viability at 72 h, 1 µM: > 95%
Cannabinoid receptor 2
  Ki: 430 nM
Cannabinoid receptor 1
  Ki: > 10000 nM

## CCCCCn1c(=O)c(C(=O)NC23CC4CC(CC(C4)C2)C3)cc2ccccc21
Homo sapiens
  Ratio Ki: 157
Cannabinoid receptor 2
  Ki: 0.2 nM
Cannabinoid receptor 1
  Ki: 31.3 nM

## CCCCCn1cc(C(=O)NC23CC4CC(CC(C4)C2)C3)c(=O)c2cccc(C)c21
Homo sapiens
  Ratio Ki: > 2040
[1]
  viability at 72 h, 1 µM: > 95%
Cannabinoid receptor 2
  Ki: 0.7 nM
Cannabinoid receptor 1
  Ki: > 10000 nM

## CCCCc1[nH]c2ccc(-c3ccco3)cc2c(=O)c1C(=O)NC12CC3CC(CC(C3)C1)C2
Homo sapiens
  Ratio Ki: > 75
[1]
  viability at 72 h, 1 µM: > 95%
Cannabinoid receptor 2
  Ki: 133 nM
Cannabinoid receptor 1
  Ki: > 10000 nM

## CCCCCn1c(=O)c(C(=O)NC23CC4CC(CC(C4)C2)C3)c(O)c2cc(-c3ccco3)ccc21
Homo sapiens
  Ratio Ki: 18
[1]
  viability at 72 h, 1 µM: > 95%
Cannabinoid receptor 2
  Ki: 15 nM
Cannabinoid receptor 1
  Ki: 270 nM

## CCCCCn1cc(C(=O)NC23CC4CC(CC(C4)C2)C3)c(=O)c2cccc([N+](=O)[O-])c21
Homo sapiens
  Ratio Ki: 200
Cannabinoid receptor 2
  Ki: 1 nM
Cannabinoid receptor 1
  Ki: 200 nM

## CCCCCn1cc(C(=O)NC23CC4CC(CC(C4)C2)C3)c(=O)c2cc(Br)cc(OC)c21
Homo sapiens
  Ratio Ki: > 437
[1]
  viability at 72 h, 1 µM: > 95%
Cannabinoid receptor 2
  Ki: 22.9 nM
Cannabinoid receptor 1
  Ki: > 10000 nM

## CCCCCn1cc(C(=O)NC23CC4CC(CC(C4)C2)C3)c(=O)c2cc(-c3ccco3)cc(OC)c21
Homo sapiens
  Ratio Ki: > 1180
Mus musculus [5]
  Activity: Active
COS-7
  inhibition: inactive
[1]
  viability at 72 h, 1 µM: > 95%
Cannabinoid receptor 2
  Ki: 8.5 nM
Cannabinoid receptor 1
  Ki: > 10000 nM
Mus musculus [8]
  minimal effective dose: 1 mg/kg
[4]
  inhibition: inactive
Mus musculus [7]
  Activity: inactive

## CCCCc1[nH]c2ccc(Br)cc2c(=O)c1C(=O)NC12CC3CC(CC(C3)C1)C2
Homo sapiens
  Ratio Ki: > 8
Cannabinoid receptor 2
  Ki: 1180 nM
Cannabinoid receptor 1
  Ki: > 10000 nM

— ChEMBL document CHEMBL1811785, “Investigations on the 4-quinolone-3-carboxylic acid motif. 4. Identification of new potent and selective ligands for the cannabinoid type 2 receptor with diverse substitution patterns and antihyperalgesic effects in mice” (J Med Chem, 2011)
